Assay results as given in ChEMBL document CHEMBL4229344 (Eur J Med Chem, 2018).
Active and inactive are the calls of the source. The calls are words filed in the database; no cut-off is given here.

What was measured:
[1] = system: Tyrosine-protein kinase ABL1 (Homo sapiens), P00519 [F317I]; assay: Binding affinity to human non-phosphorylated ABL1 F317I mutant (S229 to K512 residues) expressed in mammalian expression system assessed as residual binding level at 1 uM by Kinomescan method relative to control
Outline: (§1)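 Kinome-wide single-concentration binding screen (KINOMEscan) at 1 μM against a panel of 468 purified kinases and mutants. Read-out is relative binding of each kinase compared with control. Selectivity across the panel was summarised as an S(10) score.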

[2] = system: Tyrosine-protein kinase ABL1 (Homo sapiens), P00519 [F317L]; assay: Binding affinity to human non-phosphorylated ABL1 F317L mutant (S229 to K512 residues) expressed in mammalian expression system assessed as residual binding level at 1 uM by Kinomescan method relative to control; outline: as §1
[3] = target: Serine/threonine-protein kinase BRSK2 (Homo sapiens) (UniProt Q8IWQ3); assay: Binding affinity to wild-type human full length BRSK2 (M1 to L674 residues) expressed in bacterial expression system assessed as residual binding level at 1 uM by Kinomescan method relative to control
Outline: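 Single-concentration (1 μM) competition-binding screen run by KINOMEscan against a panel of 468 purified kinases and mutants. The read-out is the relative binding activity of the test compound to each kinase.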

[4] = target: Cyclin-dependent kinase 13 (Homo sapiens) (UniProt Q14004); assay: Binding affinity to wild-type human partial length CDC2L5 (H675 to S1054 residues) expressed in mammalian expression system assessed as residual binding level at 1 uM by Kinomescan method relative to control
[5] = system: Epidermal growth factor receptor (Homo sapiens), P00533 [L858R]; assay: Binding affinity to human partial length EGFR L858R mutant (R669 to V1011 residues) expressed in bacterial expression system assessed as residual binding level at 1 uM by Kinomescan method relative to control; outline: as §1
[6] = target: Ephrin type-B receptor 3 (Homo sapiens) (UniProt P54753); assay: Binding affinity to wild-type human partial length EPHB3 (Q599 to T928 residues) expressed in bacterial expression system assessed as residual binding level at 1 uM by Kinomescan method relative to control
Outline: (§2)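 Kinome-wide competition binding screen against a panel of 468 purified kinases/mutants, with the test compound at a single concentration of 1 μM. Read-out is the relative binding activity of each kinase in the presence of compound.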

[7] = target: Receptor tyrosine-protein kinase erbB-3 (Homo sapiens) (UniProt P21860); assay: Binding affinity to wild-type human partial length ERBB3 (G684 to A987 residues) expressed in mammalian expression system assessed as residual binding level at 1 uM by Kinomescan method relative to control
[8] = target: Mitogen-activated protein kinase 1 (Homo sapiens) (UniProt P28482); assay: Binding affinity to wild-type human full length ERK2 (M1 to S360 residues) expressed in bacterial expression system assessed as residual binding level at 1 uM by Kinomescan method relative to control
Outline: (§3)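 KINOMEscan competition binding against 468 purified kinases/mutants, test compound at 1 µM; residual binding relative to control.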

[9] = target: Vascular endothelial growth factor receptor 3 (Homo sapiens) (UniProt P35916); assay: Binding affinity to wild-type human partial length FLT4 (E821 to E1196 residues) expressed in bacterial expression system assessed as residual binding level at 1 uM by Kinomescan method relative to control
[10] = target: Mitogen-activated protein kinase kinase kinase 2 (Homo sapiens) (UniProt Q9Y2U5); assay: Binding affinity to wild-type human partial length MAP3K2 (S315 to H619 residues) expressed in mammalian expression system assessed as residual binding level at 1 uM by Kinomescan method relative to control
[11] = target: Mitogen-activated protein kinase kinase kinase kinase 4 (Homo sapiens) (UniProt O95819); assay: Binding affinity to wild-type human partial length MAP4K4 (M1 to R310 residues) expressed in bacterial expression system assessed as residual binding level at 1 uM by Kinomescan method relative to control; outline: as §2
[12] = target: MAP/microtubule affinity-regulating kinase 4 (Homo sapiens) (UniProt Q96L34); assay: Binding affinity to wild-type human partial length MARK4 (K29 to G340 residues) expressed in bacterial expression system assessed as residual binding level at 1 uM by Kinomescan method relative to control
[13] = target: Serine/threonine-protein kinase NLK (Homo sapiens) (UniProt Q9UBE8); assay: Binding affinity to wild-type human full length NLK (M13 to E527 residues) expressed in bacterial expression system assessed as residual binding level at 1 uM by Kinomescan method relative to control; outline: as §3
[14] = target: Serine/threonine-protein kinase PAK 2 (Homo sapiens) (UniProt Q13177); assay: Binding affinity to wild-type human partial length PAK2 (P151 to R525 residues) expressed in bacterial expression system assessed as residual binding level at 1 uM by Kinomescan method relative to control
Outline: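 KINOMEscan competition binding against a panel of 468 purified kinases/mutants, compound tested at 1 μM; readout is relative binding activity versus control.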

[15] = target: Ribosomal protein S6 kinase alpha-2 (Homo sapiens) (UniProt Q15349); assay: Binding affinity to wild-type human partial length C-terminal RSK3 kinase domain 2 (V403 to K700 residues) expressed in bacterial expression system assessed as residual binding level at 1 uM by Kinomescan method relative to control
[16] = target: Ribosomal protein S6 kinase alpha-6 (Homo sapiens) (UniProt Q9UK32); assay: Binding affinity to wild-type human partial length C-terminal RSK4 kinase domain 2 (I401 to Y711 residues) expressed in bacterial expression system assessed as residual binding level at 1 uM by Kinomescan method relative to control
[17] = target: Serine/threonine-protein kinase SIK1 (Homo sapiens) (UniProt P57059); assay: Binding affinity to wild-type human partial length SIK (M1 to Y304 residues) expressed in bacterial expression system assessed as residual binding level at 1 uM by Kinomescan method relative to control
[18] = target: Serine/threonine-protein kinase TBK1 (Homo sapiens) (UniProt Q9UHD2); assay: Binding affinity to wild-type human full length TBK1 (M1 to L729 residues) expressed in mammalian expression system assessed as residual binding level at 1 uM by Kinomescan method relative to control
Outline: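 Single-concentration KINOMEscan (DiscoverX) binding screen at 1 μM against a panel of 468 purified kinases and mutants. The read-out is binding relative to control.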

[19] = target: Epithelial discoidin domain-containing receptor 1 (Homo sapiens, UniProt Q08345); assay: Inhibition of DDR1 (unknown origin) using poly(4:1 Glu,Tyr) peptide as substrate preincubated for 1 hr followed by addition of ATP and measured after 30 mins by ADP-Glo bioluminescence assay
[20] = target: T1, Platelet-derived growth factor receptor alpha (Homo sapiens, UniProt P16234); assay: Inhibition of PDGFRalpha in human EOL-1 cells assessed as decrease in ERK1/2 phosphorylation at T202/Y204 residues up to 300 nM after 2 hrs by Western blot analysis; type: cell-based
[21] = target: T1, Platelet-derived growth factor receptor alpha; assay: Inhibition of PDGF-induced PDGFRalpha autophosphorylation at Y1018 residue in human NCI-H1703 cells after 2 hrs in presence of PDGF-AA by Western blot analysis; type: cell-based

T1 sequence (P16234 whole entry): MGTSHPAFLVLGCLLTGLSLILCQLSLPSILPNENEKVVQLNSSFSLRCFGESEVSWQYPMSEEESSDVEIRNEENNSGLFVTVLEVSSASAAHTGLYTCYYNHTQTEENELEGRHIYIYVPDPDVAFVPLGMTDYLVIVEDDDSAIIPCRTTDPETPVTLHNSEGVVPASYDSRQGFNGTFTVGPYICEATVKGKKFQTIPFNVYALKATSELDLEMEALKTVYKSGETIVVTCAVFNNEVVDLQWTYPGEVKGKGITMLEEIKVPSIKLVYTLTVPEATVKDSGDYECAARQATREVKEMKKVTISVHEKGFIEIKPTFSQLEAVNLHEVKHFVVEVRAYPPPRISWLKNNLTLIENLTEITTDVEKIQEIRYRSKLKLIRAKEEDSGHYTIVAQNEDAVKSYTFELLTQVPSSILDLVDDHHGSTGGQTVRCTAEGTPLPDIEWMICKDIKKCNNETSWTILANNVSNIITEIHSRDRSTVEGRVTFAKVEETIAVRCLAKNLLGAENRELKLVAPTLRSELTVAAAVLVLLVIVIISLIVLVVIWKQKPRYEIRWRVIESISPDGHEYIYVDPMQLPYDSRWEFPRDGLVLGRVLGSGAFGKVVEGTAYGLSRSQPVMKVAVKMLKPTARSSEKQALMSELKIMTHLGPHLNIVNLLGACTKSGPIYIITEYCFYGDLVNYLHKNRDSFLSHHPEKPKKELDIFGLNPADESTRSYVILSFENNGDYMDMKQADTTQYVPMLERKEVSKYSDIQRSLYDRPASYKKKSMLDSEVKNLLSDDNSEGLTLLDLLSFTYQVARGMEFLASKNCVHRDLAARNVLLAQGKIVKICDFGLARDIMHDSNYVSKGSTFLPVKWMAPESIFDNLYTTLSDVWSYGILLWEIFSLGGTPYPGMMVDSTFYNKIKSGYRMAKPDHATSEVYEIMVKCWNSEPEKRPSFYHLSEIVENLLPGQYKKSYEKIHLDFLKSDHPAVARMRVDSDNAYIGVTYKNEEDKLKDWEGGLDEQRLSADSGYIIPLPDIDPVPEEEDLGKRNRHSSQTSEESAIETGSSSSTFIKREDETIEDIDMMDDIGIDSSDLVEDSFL
Chain of Ephrin type-B receptor 3 (Homo sapiens) (P54753 whole entry, the tested form may be a part): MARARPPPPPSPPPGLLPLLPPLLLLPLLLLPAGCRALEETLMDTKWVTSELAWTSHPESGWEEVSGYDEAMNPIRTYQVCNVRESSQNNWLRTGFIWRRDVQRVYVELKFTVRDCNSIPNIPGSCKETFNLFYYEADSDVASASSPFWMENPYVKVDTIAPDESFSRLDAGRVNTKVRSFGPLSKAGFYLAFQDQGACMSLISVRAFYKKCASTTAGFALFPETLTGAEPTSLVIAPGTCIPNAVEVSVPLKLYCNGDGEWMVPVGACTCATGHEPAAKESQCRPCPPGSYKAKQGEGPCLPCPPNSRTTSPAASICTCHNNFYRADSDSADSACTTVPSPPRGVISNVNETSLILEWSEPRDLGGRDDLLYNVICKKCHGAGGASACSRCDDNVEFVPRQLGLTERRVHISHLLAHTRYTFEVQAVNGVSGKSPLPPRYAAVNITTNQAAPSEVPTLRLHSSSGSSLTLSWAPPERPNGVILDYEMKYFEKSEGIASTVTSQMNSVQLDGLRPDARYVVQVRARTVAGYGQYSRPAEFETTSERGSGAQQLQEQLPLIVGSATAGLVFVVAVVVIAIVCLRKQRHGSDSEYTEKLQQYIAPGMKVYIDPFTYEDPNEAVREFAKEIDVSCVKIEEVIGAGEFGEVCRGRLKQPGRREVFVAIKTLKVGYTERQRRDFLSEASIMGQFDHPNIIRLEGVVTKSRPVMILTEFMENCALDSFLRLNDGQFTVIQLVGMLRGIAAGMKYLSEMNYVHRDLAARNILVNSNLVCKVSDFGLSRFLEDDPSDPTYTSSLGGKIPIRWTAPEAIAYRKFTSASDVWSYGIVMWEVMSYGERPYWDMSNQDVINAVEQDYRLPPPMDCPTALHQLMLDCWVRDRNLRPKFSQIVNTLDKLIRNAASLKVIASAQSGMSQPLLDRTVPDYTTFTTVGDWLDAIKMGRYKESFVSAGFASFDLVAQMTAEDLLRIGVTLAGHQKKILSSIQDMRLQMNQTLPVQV
Chain of Ribosomal protein S6 kinase alpha-2 (Homo sapiens) (Q15349 whole entry, the tested form may be a part): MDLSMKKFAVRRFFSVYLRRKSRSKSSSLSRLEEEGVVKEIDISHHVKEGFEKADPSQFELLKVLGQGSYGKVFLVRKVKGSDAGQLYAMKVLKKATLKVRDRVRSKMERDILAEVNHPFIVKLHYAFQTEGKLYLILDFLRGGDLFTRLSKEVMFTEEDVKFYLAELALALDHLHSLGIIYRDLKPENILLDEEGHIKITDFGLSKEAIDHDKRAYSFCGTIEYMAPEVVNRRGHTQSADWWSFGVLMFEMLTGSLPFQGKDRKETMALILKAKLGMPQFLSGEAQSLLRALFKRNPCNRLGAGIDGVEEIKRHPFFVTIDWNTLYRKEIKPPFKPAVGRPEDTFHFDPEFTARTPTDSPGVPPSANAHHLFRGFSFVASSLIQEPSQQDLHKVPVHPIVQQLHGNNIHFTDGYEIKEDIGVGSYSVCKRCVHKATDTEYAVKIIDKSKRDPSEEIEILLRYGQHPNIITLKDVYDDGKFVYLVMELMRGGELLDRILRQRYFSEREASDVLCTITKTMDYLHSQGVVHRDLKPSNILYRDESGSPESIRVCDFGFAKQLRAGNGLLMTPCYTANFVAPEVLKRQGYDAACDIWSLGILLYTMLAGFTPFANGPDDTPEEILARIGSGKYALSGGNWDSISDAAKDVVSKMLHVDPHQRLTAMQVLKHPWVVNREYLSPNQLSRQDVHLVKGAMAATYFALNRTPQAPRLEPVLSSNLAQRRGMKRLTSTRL
Chain of Serine/threonine-protein kinase BRSK2 (Homo sapiens) (Q8IWQ3 whole entry, the tested form may be a part): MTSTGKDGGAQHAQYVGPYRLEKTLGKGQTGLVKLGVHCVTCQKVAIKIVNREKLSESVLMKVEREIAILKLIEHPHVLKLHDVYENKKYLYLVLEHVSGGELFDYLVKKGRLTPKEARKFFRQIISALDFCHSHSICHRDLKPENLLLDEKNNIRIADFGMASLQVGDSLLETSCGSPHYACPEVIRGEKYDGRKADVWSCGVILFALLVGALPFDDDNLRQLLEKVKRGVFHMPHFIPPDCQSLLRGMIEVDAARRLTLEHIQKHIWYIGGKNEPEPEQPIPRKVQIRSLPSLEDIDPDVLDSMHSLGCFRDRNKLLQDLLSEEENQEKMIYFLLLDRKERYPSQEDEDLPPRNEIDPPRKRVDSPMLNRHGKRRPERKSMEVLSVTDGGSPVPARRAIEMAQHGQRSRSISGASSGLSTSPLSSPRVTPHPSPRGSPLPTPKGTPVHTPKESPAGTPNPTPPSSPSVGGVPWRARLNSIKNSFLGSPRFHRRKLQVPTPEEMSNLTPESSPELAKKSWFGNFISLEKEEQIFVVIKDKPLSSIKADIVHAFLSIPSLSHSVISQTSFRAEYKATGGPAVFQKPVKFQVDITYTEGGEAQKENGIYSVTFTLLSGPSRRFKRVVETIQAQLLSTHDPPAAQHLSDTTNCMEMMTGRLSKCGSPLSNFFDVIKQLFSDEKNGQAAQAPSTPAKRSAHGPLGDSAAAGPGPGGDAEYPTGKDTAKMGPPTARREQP
Chain of Tyrosine-protein kinase ABL1 (Homo sapiens), P00519 [F317L] (P00519 whole entry F317L, the tested form may be a part): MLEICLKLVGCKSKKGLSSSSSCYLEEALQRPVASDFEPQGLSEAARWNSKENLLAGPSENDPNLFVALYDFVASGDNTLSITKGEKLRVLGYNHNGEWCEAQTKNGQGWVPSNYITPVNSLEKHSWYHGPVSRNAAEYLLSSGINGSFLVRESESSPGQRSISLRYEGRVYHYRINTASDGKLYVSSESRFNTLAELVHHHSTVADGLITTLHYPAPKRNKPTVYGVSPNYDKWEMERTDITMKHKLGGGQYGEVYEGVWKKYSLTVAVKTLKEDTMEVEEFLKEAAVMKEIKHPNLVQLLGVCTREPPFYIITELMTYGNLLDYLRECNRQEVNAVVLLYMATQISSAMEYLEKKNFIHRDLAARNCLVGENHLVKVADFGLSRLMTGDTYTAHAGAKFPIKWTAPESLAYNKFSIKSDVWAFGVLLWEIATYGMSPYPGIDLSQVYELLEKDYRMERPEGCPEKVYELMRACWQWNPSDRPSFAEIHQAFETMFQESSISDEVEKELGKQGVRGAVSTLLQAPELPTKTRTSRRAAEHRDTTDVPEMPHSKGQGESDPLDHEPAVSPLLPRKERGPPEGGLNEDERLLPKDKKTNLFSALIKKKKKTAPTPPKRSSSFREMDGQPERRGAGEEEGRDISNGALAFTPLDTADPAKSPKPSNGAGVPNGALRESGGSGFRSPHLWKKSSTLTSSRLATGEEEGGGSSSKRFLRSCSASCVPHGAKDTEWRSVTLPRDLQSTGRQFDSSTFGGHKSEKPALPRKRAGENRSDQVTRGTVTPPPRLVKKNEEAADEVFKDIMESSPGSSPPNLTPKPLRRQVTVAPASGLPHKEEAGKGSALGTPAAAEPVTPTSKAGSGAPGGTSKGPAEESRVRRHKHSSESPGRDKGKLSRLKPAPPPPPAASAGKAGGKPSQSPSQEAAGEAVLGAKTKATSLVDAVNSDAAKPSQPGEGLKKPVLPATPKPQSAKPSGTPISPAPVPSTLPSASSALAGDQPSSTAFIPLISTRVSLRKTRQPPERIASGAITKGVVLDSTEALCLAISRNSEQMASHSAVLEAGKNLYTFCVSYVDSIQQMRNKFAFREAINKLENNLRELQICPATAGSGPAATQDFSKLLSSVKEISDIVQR
Chain of Mitogen-activated protein kinase 1 (Homo sapiens) (P28482 whole entry, the tested form may be a part): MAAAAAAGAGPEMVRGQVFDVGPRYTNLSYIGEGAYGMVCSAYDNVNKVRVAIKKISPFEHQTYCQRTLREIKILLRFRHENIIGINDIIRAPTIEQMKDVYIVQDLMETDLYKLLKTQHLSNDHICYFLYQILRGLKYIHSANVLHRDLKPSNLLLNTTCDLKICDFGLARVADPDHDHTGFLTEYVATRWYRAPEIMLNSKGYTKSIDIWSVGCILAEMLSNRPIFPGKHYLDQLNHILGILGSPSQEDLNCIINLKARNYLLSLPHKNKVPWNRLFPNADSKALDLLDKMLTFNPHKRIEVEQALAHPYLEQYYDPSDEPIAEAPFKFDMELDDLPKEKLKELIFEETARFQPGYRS
Chain of Tyrosine-protein kinase ABL1 (Homo sapiens), P00519 [F317I] (P00519 whole entry F317I, the tested form may be a part): as the sequence (P00519 whole entry F317L, the tested form may be a part) above, with L317I counted along it

Compound: Cc1ccc(NC(=O)c2ccc(CN(CCN(C)C)C(=O)c3cccnc3)cc2)cc1Nc1nccc(-c2cccnc2)n1
- Activity [1]: 94%
- Activity [2]: 79%
- Activity [3]: 97%
- Activity [4]: 100%
- Activity [5]: 100%
- Activity [6]: 94%
- Activity [7]: 95%
- Activity [8]: 83%
- Activity [9]: 100%
- Activity [10]: 100%
- Activity [11]: 87%
- Activity [12]: 90%
- Activity [13]: 82%
- Activity [14]: 82%
- Activity [15]: 88%
- Activity [16]: 100%
- Activity [17]: 100%
- Activity [18]: 86%
- IC50 [19]: 2460 nM
- inhibition [20]: Active
- inhibition [21]: Dose-dependent effect
